Laboratory results reported in the EternaBench riboswitch data.

Test system: MS2 coat protein
Assay: apparent Kd, MS2 coat protein; higher = weaker binding; RNA-MaP array; theophylline 2 mM where present
Method in brief: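 Two titrations, one without ligand and one with constant ligand, were run with SNAP-549-labelled MS2 coat protein from 0.7 or 1.5 nM, doubling to 3 µM. The targets were designs transcribed by stalled E. coli RNA polymerase on Illumina sequencing-chip clusters, in 100 mM Tris-HCl pH 7.5, 80 mM KCl, 4 mM MgCl2, BSA, DTT, yeast tRNA and Tween-20. The apparent Kd is the median of filtered per-cluster binding-curve fits, with green signal normalised to red-channel RNA signal and control-cluster median Fmax.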

[1] = designed as: ON switch for theophylline, no ligand
[2] = ligand present: theophylline, designed as: ON switch for theophylline
[3] = designed as: OFF switch for theophylline, no ligand
[4] = ligand present: theophylline, designed as: OFF switch for theophylline

Sequence	apparent Kd [1] [nM]	apparent Kd [2] [nM]	apparent Kd [3] [nM]	apparent Kd [4] [nM]
UGUAACAUGAGGAUCACCCAUGUAAGUGAUACCAGAUAAGUAGUAGUCCCUUGGCAGCAUAUUGGGAAAGUGUAUAGUCUAUACG	52.8	65.1	–	–
AGUACACGAACGGAUACCAGCCGGACAUGAGGAUCACCCAUGUCCUACCUCUGUUCGGUUGGCCCUUGGCAGCCGUUCGUGUACA	117	88.3	–	–
AACUGGACCCGUGAUACCAGAGACAUGAGGAUCACCCAUGUACAUGAGGAUCACCCAUGUCUCCCUUGGCAGCACCGCAGGGAGC	–	–	97.5	393
CCUGCUACGGGAAACCGUAGCAGGAAUGAUACCAGUAGGAAAGACUACCCUUGGCAGCAUGGGAAACAUGAGGAUCACCCAUGUU	56.3	56.6	–	–
UUUGAUAGGACAGAUACCAGCGUGUUAUAAAACAUGAGGAUCACCCAUGUAGUGAUCAAGCGCCCUUGGCAGCUGGUUUGUUAGG	188	323	–	–
AUUUUCAUGGUCAUAUAUAUAUCUUCAGAUACCAGACUAUAUUAAGUCCCUUGGCAGCUGUUACAUGAGGAUCACCCAUGUUAUA	–	–	127	36.2
UUUUAAAGCAUGGCGUAUCGGAAAACCGAUACCAGUACAGAAAUGUACCCUUGGCAGCGGCAUUUUACAUGAGGAUCACCCAUGU	–	–	14	40.3
AUCGUACCUGAAGAUACCAGCAUGUGAUCAUAACAUGAGGAUCACCCAUGUAAUCAGUGAUGCCCUUGGCAGCUUGAUCGGUACA	40.8	19.2	–	–
UCGUGUGUUUCGGAUACCAGUGAAAUCGAUACAUGAGGAUCACCCAUGUGAGAGGAUGUACACCCUUGGCAGCUGUCUGUAGCGG	48.9	37.4	–	–
GAGCUGAUGUAGAAAUUUUAUUUCUGAGAUACCAGUACAGAAAUGUACCCUUGGCAGCUCAGUUUUACAUGAGGAUCACCCAUGU	–	–	12.2	15
UGACAUUGCUGCGAUACCAGACAUGAGGAUCACCCAUGUGCCAAAUAAACGUACAUAAAUGUCCCUUGGCAGCGCAGCAAUGUCU	–	–	64.4	752
UGCUGACAAGGACAUGGAUGAUCAGCUGAUACCAGCCUGGAAACAGGCCCUUGGCAGCAGCACAUGAGGAUCACCCAUGUAAUAA	–	–	33.7	66.3
CUGCUACAUGAGGAUCACCCAUGUGGAGAUACCAGCCUGAACGAUGGCCCUUGGCAGCUCUUAGCUGGUGAUCAUAUAUUUCAGA	–	–	30.5	146
AGAUUACAUGUUAUAAUACGGUAUACUGAUACCAGUGUUUCUAUUCACCCUUGGCAGCAGCAACAUGAGGAUCACCCAUGUAUUA	17.1	16	–	–
ACAUGAGGAUCACCCAUGUCAAGGCACGAUACCAGCUGAUCCCGUGGCCCUUGGCAGCGUCACGUUUGGUCCCGCGGAUGACACG	89	95.8	–	–
CCGAACAUGAGGAUCACCCAUGUUAGGGAUACCAGCCCAGACAUGGGCCCUUGGCAGCUCUAUAGCUGACGAAAGUCAGCAUCGG	58.5	30.5	–	–
UUUACAUGAGGAUCACCCAUGUGCCAUGAUACCAGACAUGAAAAUGUCCCUUGGCAGCAUGAAUAAUCCUCGUCGGGAAACCGAC	140	544	–	–
AUUAAAAGUUGUGAUACCAGACGAACAUGAGGAUCACCCAUGUAACUUUUAGGUGUUGUAGUCCCUUGGCAGCACUAUGUAGUUA	43.6	38.2	–	–
UCGUGUGUUUCGGAUACCAGUGAAAUCGAUACAUGAGGAUCACCCAUGUGAGAGGAUGUACACCCUUGGCAGCUGGCUGUUGCGG	42.4	42.6	–	–
UGAACAUGAGGAUCACCCAUGUAGUCAGAUACCAGACACUGCAUGGUCCCUUGGCAGCUGAAGAGCGUUUGCCAAAUAACGUUCA	162	567	–	–
CAAUACGUAACUGAUACCAGUGUACUGACAUGAGGAUCACCCAUGUUGGGUUUUGUUGUACACCCUUGGCAGCAGAAUCGUAUUG	–	–	70.1	93.7
UGUCUAGUAAUCGAUACCAGCUACAUGAGGAUCACCCAUGUAGUUCGAACGGCCGCAUGUAGCCCUUGGCAGCGAAUAGUUACAU	–	–	18.9	52.7
GCUGUAAGUGCAGAUACCAGCAGGUGAUAUUUCAUAUGACAUGAGGAUCACCCAUGUAACUGCCCUUGGCAGCUGCACUUACAGC	373	40.9	–	–
